# Screening results as filed in PubChem BioAssay.
# The full list was thinned out, with hits kept by preference.
# B2AR ag – agonists of human beta-2 adrenergic receptor inducing internalization; P07550; Am2.2-beta2AR cells, FAP receptor internalization, flow cytometry; response, % (concentration not given with the values); 340,000 tested, 0.43% active;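 active = response above a set limit, near 3 SD of response in nonfluorescent compounds, cut at about 42% in these data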
# Target sequence (P07550 whole entry, looked up): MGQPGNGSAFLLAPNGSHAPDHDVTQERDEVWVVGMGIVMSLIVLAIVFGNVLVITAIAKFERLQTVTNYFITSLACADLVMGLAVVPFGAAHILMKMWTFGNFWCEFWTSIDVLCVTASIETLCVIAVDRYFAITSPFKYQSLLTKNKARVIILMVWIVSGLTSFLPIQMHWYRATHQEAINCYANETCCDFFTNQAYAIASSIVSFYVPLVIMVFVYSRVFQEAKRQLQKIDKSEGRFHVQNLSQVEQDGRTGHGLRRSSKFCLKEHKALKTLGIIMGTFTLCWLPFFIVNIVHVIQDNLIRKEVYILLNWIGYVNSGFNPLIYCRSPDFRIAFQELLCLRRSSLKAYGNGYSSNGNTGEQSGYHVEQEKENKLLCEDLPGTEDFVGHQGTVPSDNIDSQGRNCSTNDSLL
# pCIP destab – p/CIP protein destabilization. Q05BA5. F442A p/CIP-EGFP cells, EGFP fluorescence, 16 h. decrease of EGFP signal, % at 10 µM. 290,000 tested, 0.01% active. AID 1984;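 active = EGFP signal decrease of at least 30% at 10 µM or well 3 SD below plate mean, unless failing retest; inactive = the rest, including hits failing retest or dose response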
# XBP1 UPR activ – activators of adaptive arm of unfolded protein response (XBP1); activation, % at 20 µM; AID 463104; CHO-XBP1 luciferase reporter, IRE1-XBP1 UPR activation, luminescence; percent of tunicamycin response, DMSO as zero; 330,000 tested, 0.33% active;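 active = versus positive control, 20 µM dose yields 30% or more activation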
#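 Material: CHO cell line with stable XBP1 luciferase reporter; schedule: 16-18 h cell attachment at 37 °C, then 6 h compound exposure; signal: glow luminescence from Steady-Glo reagent; medium: serum-containing F12 medium, 10% FBS; benchmarks: tunicamycin 10 µg/mL and vehicle-only wells; read-out: percent activation relative to tunicamycin reference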
# CHOP inh – CHOP inhibition in unfolded protein response; CHO-K1 CHOP-promoter luciferase, tunicamycin-induced, 15-18 h; inhibition, % at 10 µM; 220,000 tested, 3.8% active; AID 2732;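 active = compounds that reduced the stress-induced luciferase reporter signal by more than about 70% of percent inhibition, limit read from the data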
# UPR CHOP act – apoptotic UPR (CHOP) activation; CHO-CHOP luciferase reporter, luminescence; percent of tunicamycin response over DMSO baseline; activation, % at 10 µM; 330,000 tested, 0.34% active; AID 449763;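 active = at 10 µM dose, activation of 40% or more, normalized to positive control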
#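 System: CHO CHOP reporter cells. Amount: 500 cells per well. Buffer or medium: F12 medium, 10% FBS. Compound dosing: one dose, 10 µM in 0.5% DMSO. Incubation: 6 h compound exposure at 37 °C after overnight seeding. Technique: Steady-Glo luciferase luminescence. Benchmarks: tunicamycin and DMSO controls.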
# Dynein cargo inh – blocks dynein driven cargo transport along microtubules; 3617.4 mouse cells, GR-EGFP nuclear translocation imaging; test concentration mostly 20 µM; stimulated with dexamethasone, 1 µM; stronger effect = lower value; z-score, hits read low; 220,000 tested, 0.47% active; AID 1381;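 active = plate z-score of nuclear minus cytoplasmic receptor signal below a set negative limit, without overly bright fluorescence or cell loss, cut at about -3.5 in these data, passing the limit was not always enough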;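 also: z-score of nuclear minus cytoplasmic ring GR-EGFP intensity difference per well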
#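 Also added: dexamethasone, 1.0 µM final. Medium: tet-free, stripped-serum medium. Detection: fixed, Hoechst-stained cells imaged at 10x for EGFP. Read-out: nuclear-to-cytoplasmic GR-EGFP distribution per well. Times: induction 48 h, compound 1 h, agonist 30 min.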
# CHOP UPR conf – confirmation of apoptotic unfolded protein response (CHOP) activators | shares compounds with UPR CHOP act | CHO-CHOP cells, CHOP-luciferase reporter luminescence; percent of tunicamycin response, DMSO as zero | activation, % at 10 µM | 1,000 tested, 64% active | AID 463112; in the data active = activation above about 33%
# UPR XBP1 confirm – adaptive UPR (XBP1) activation, confirmed. 1,000 tested, 63% active. shares compounds with XBP1 UPR activ. CHO-XBP1 IRE1-XBP1 luciferase reporter, luminescence. activation, % at 20 µM;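 active = reporter signal at least 30% of the positive control's activation in two or more of four replicate wells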
# Hits are given with their value; i = inactive; nt = no result shown.
SMILES,B2AR ag,pCIP destab,XBP1 UPR activ,CHOP inh,UPR CHOP act,Dynein cargo inh,CHOP UPR conf,UPR XBP1 confirm
Cc1ccc(-n2nc3cc(C)c(NC(=S)NC(=O)/C=C/c4ccco4)cc3n2)cc1,i,i,56,i,65,i,128,114
CCN(CC)S(=O)(=O)c1ccc(N/N=C(\C)c2ccc3c(c2)OCO3)c([N+](=O)[O-])c1,i,i,211,92,155,i,63,155
O=C1c2ccccc2-n2c1nc1ccccc1c2=O,i,i,34,i,77,i,i,i
Cc1cc(C)c2c(c1)/C(=c1/sc3n(c1=O)CN(c1ccccc1)CN=3)C(=O)N2,i,i,190,81,102,i,83,168
COc1ccc(Oc2ccccc2C=O)cc1,i,i,i,i,i,i,nt,nt
COc1ccc(C2=CC(c3ccc(F)cc3)n3nnnc3N2)cc1 (stereo unspecified),i,i,i,i,i,i,nt,nt
O=C(CCCCCN1C(=O)[C@@H]2Cc3ccccc3CN2C1=O)Nc1ccccc1F,i,i,i,nt,i,nt,nt,nt
COc1ccccc1-c1cn[nH]c1-c1ccc(OCc2ccc(F)cc2)cc1O,i,i,i,i,i,i,nt,nt
O=C(OCC#CCSc1nnc(-c2cccc3ccccc23)o1)c1ccc(F)cc1,i,nt,i,nt,i,nt,nt,nt
O=C(NCc1ccco1)c1cccn2c(=O)c3cc4ccccc4cc3nc12,nt,i,nt,i,nt,i,nt,nt
CCOC(=O)c1c(NC(=O)c2cc(-c3ccc(O)cc3)on2)sc(C(C)=O)c1C,i,i,84,i,78,i,i,43
FC(F)(F)c1nnc2c(Sc3ccc(Cl)cc3)nc3ccccc3n12,i,i,59,71,84,i,127,55
COc1ccc(CNS(=O)(=O)c2ccc(-n3cnnn3)c(C)c2)cc1,i,i,i,nt,i,nt,nt,nt
CC(C)(C)c1ccc(-n2nc(C(N)=O)c(O)cc2=O)cc1,i,i,i,i,i,i,nt,nt
O=C(O)c1cccc(N/N=C/c2cccc3ccccc23)c1,i,i,i,nt,i,nt,nt,nt
O=C(Nc1ccc(Cl)cc1)N1CCCC(Cn2cccc2)C1 (stereo unspecified),i,i,i,i,i,i,nt,nt
CCC(=O)N(Cc1ccc(S(N)(=O)=O)cc1)C1CC(=O)N(c2ccccc2)C1=O (stereo unspecified),i,i,i,i,i,i,nt,nt
Cc1ccc(NC(=S)N2CCCC(O)C2)cc1 (stereo unspecified),i,i,i,i,i,i,nt,nt
O=C(CNC(=O)c1cccc(N2C(=O)c3ccccc3C2=O)c1)Nc1ccc(F)c(F)c1,i,nt,i,nt,i,nt,nt,nt
CCO[C@H]1OC(C(N)=O)=C[C@@H](C2CCCCC2)[C@@H]1CCCO,i,i,i,i,i,i,nt,nt
CCOc1cc(/C=N/Nc2cc(C)nc(-n3nc(C)cc3C)n2)ccc1O,i,i,48,i,86,i,63,i
COc1ccc(/C=C/c2nc3cc(-c4ccccc4)ccc3o2)cc1O,i,i,39,i,45,i,50,29
O=C(NCCc1ccc(O)c(O)c1)C1COc2ccccc2O1 (stereo unspecified),i,i,50,nt,64,nt,i,46
CCOC(=O)/C=C(\C)Sc1cc(=O)oc2ccccc12,i,i,i,i,i,i,nt,nt
CCOc1ccc(NC(=S)NC(=O)/C=C/c2ccc(OC)c(OC)c2)c([N+](=O)[O-])c1,nt,i,168,81,61,i,49,251
SMILES,B2AR ag,pCIP destab,XBP1 UPR activ,CHOP inh,UPR CHOP act,Dynein cargo inh,CHOP UPR conf,UPR XBP1 confirm
CCCC(=O)NC(c1ccc(C)cc1)c1ccc2cccnc2c1O (stereo unspecified),i,i,i,nt,i,nt,nt,nt
CCn1cc(C(=O)NC(=S)Nc2sc3c(c2C(=O)OC)CCCCCC3)cn1,i,i,60,78,71,i,35,57
CCc1ccc2[nH]c(=O)c(CN(Cc3ccc(F)cc3)C(c3nnnn3CCN3CCOCC3)C(C)C)cc2c1 (stereo unspecified),i,i,38,i,55,i,i,i
Cc1ccc(S(=O)(=O)NCc2ccc(C(=O)NC3CCCCC3)cc2)cc1,i,i,i,nt,i,nt,nt,nt
Cc1ccc(C)c(S(=O)(=O)N2CCC(c3nc4c(nnn4Cc4ccc(F)cc4)c(=O)[nH]3)CC2)c1,i,i,i,i,i,i,nt,nt
COc1ccc(/C=c2\s/c(=C(/C#N)C(=O)NCc3ccco3)n(-c3ccccc3)c2=O)cc1,i,i,38,i,43,i,i,43
COC(=O)c1ccc(COc2ccccc2/C=C(\C#N)C(=O)Nc2c(C)cccc2C)cc1,i,i,65,i,128,i,85,65
O=C1S/C(=C\C=C\c2ccco2)C(=O)N1c1ccc(O)cc1,i,i,37,i,168,i,i,i
O=c1/c(=C/c2ccc(O)cc2)sc2nc3cc(Br)cnc3n12,nt,i,79,i,63,i,i,i
CCOC(=O)c1[nH]c2ccc(Cl)cc2c1NC(=O)/C=C/c1ccc2c(c1)OCO2,i,i,168,i,54,i,i,138
Cn1c2ccccc2c2cc(/C=N/NC(=O)c3cc(O)ccc3O)ccc21,i,i,33,nt,169,nt,84,87
CCCOc1ccc(N2C(=O)CC(N(CCc3ccccc3)C(=O)c3ccccc3)C2=O)cc1 (stereo unspecified),i,i,i,i,i,i,nt,nt
Cc1ccc(C(C)C)c(OCc2ccc(C(=O)N/N=C/c3ccc(O)c(O)c3)cc2)c1,i,i,86,84,102,i,57,54
Cc1n[nH]c(=O)c2c(NC(=O)CSc3nncs3)oc(C)c12,i,nt,i,nt,i,nt,nt,nt
Oc1ccc(/C=N/Nc2cc(N3CCOCC3)nc(N3CCOCC3)n2)cc1O,i,i,59,i,268,i,100,42
O=C(CNC(=O)c1sc2ccccc2c1Cl)NC1CC1,i,i,i,nt,i,nt,nt,nt
Oc1ccc(CN2CCC(Cc3ccccc3)CC2)c2cccnc12,nt,i,39,i,385,i,254,31
CCOC(=O)c1nn(-c2ccc(OCC)cc2)c2nc(-c3ccco3)c(C#N)c(=O)n12,i,i,75,i,53,i,i,52
CCOC(=O)/C=c1\s/c(=C\c2ccc3cc(OC)ccc3c2)c(=O)n1CC(=O)NCC1CCCO1 (stereo unspecified),i,i,371,i,86,i,131,580
CN(C(=O)c1cccc(S(=O)(=O)N2CCOCC2)c1)c1c(N)n(Cc2ccccc2)c(=O)[nH]c1=O,i,nt,i,nt,i,nt,nt,nt
CCOC(=O)Nc1ccc(OC(=O)Oc2ccc(NC(=O)OCC)cc2)cc1,i,nt,nt,nt,nt,nt,nt,nt
